Measurements: ChEMBL document CHEMBL1147606, “Synthesis and cytotoxicity of hydrophobic esters of podophyllotoxins” (Bioorg Med Chem Lett, 2004)

Legend:
Type in all cases: functional, cell-based
A549 = test: In vitro cytotoxicity against the A-549 (human lung carcinoma) neoplastic cell line
HT-29 = test: In vitro cytotoxicity against the HT-29 (human colon carcinoma) neoplastic cell line
Outline: (§1)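 In vitro assay adapted from Bergeron's method. P-388 was grown as a suspension culture of a mouse lymphoid neoplasm. A-549, HT-29 and MEL-28 were grown as monolayer cultures. Dose–response curves were constructed, and IC50 values (nM) were calculated from them.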

P388 = test: In vitro cytotoxicity against the P-388 (from DBA/2 mouse) neoplastic cell line; outline: as §1
SK-MEL-28 = test: In vitro cytotoxicity against MEL-28 (human malign melanoma) neoplastic cell line; outline: as §1

Row | SMILES | IC50 (A549; Homo sapiens, A549) | IC50 (HT-29; Homo sapiens, HT-29) | IC50 (P388; Mus musculus, P388) | IC50 (SK-MEL-28; Homo sapiens, SK-MEL-28) | IC50 (A549; a549) | IC50 (HT-29; ht-29) | IC50 (SK-MEL-28; sk-mel-28) | IC50 (P388; p388)
1 | COc1cc([C@@H]2c3cc4c(cc3[C@@H](O)[C@H]3COC(=O)[C@H]23)OCO4)cc(OC)c1OC [EPIPODOPHYLLOTOXIN] | 6 µM | 6 µM | 6 µM |  |  |  |  | 
2 | COc1cc([C@@H]2c3cc4c(cc3[C@@H](OC(=O)Cc3ccccc3)[C@H]3COC(=O)[C@H]23)OCO4)cc(OC)c1OC | 0.094 µM | 0.094 µM | 0.047 µM | 0.094 µM |  |  |  | 
3 | COc1cc([C@@H]2c3cc4c(cc3[C@H](OC(=O)C3CC5C=CC3C5)[C@H]3COC(=O)[C@H]23)OCO4)cc(OC)c1OC (some centres undefined) |  |  |  |  | 0.468 µM | 0.468 µM | 0.468 µM | 0.468 µM
4 | COc1cc([C@@H]2c3cc4c(cc3[C@@H](OC(=O)/C=C/c3ccccc3)[C@H]3COC(=O)[C@H]23)OCO4)cc(OC)c1OC | 0.184 µM | 0.184 µM | 0.184 µM | 0.184 µM |  |  |  | 
5 | COc1cc([C@@H]2c3cc4c(cc3[C@H](OC(=O)Cc3ccccc3)[C@H]3COC(=O)[C@H]23)OCO4)cc(OC)c1OC | 0.188 µM | 0.188 µM | 0.188 µM | 0.188 µM |  |  |  | 
6 | COc1cc([C@@H]2c3cc4c(cc3[C@H](OC(=O)C3CC5C=CC3C5)[C@H]3COC(=O)[C@@H]23)OCO4)cc(OC)c1OC (some centres undefined) | 0.019 µM | 0.019 µM | 0.019 µM | 0.019 µM |  |  |  | 
7 | COc1cc([C@@H]2c3cc4c(cc3[C@H](OC(=O)/C=C/c3ccccc3)[C@H]3COC(=O)[C@H]23)OCO4)cc(OC)c1OC | 9.18 µM | 9.18 µM | 4.59 µM | 9.18 µM |  |  |  | 
8 | COc1cc([C@@H]2c3cc4c(cc3[C@H](OC(=O)c3ccccc3)[C@H]3COC(=O)[C@H]23)OCO4)cc(OC)c1OC | 1.93 µM | 1.93 µM | 1.93 µM | 1.93 µM |  |  |  | 
9 | CCCCCCC(=O)O[C@@H]1c2cc3c(cc2[C@@H](c2cc(OC)c(OC)c(OC)c2)[C@H]2C(=O)OC[C@@H]21)OCO3 | 0.19 µM | 0.19 µM | 0.19 µM | 0.19 µM |  |  |  | 
10 | COc1cc([C@@H]2c3cc4c(cc3C(OC(=O)C3CC5C=CC3C5)[C@H]3COC(=O)C23)OCO4)cc(OC)c1OC (single isomer, unassigned) |  |  |  |  | 0.004 µM | 0.004 µM | 0.004 µM | 0.005 µM
11 | COc1cc([C@@H]2c3cc4c(cc3[C@H](O)[C@H]3COC(=O)[C@H]23)OCO4)cc(OC)c1OC [PODOFILOX] | 2.9 µM | 2.9 µM | 2.9 µM |  |  |  |  | 
12 | COc1cc([C@@H]2c3cc4c(cc3[C@@H](O)[C@H]3COC(=O)[C@@H]23)OCO4)cc(OC)c1OC | 0.012 µM | 0.024 µM | 0.012 µM |  |  |  |  | 
13 | COc1cc([C@@H]2c3cc4c(cc3[C@@H](OC(=O)c3ccccc3)[C@H]3COC(=O)[C@H]23)OCO4)cc(OC)c1OC | 0.048 µM | 0.048 µM | 0.024 µM | 0.048 µM |  |  |  | 
14 | C=CC(=O)O[C@@H]1c2cc3c(cc2[C@@H](c2cc(OC)c(OC)c(OC)c2)[C@@H]2C(=O)OC[C@@H]21)OCO3 | 0.021 µM | 0.021 µM | 0.021 µM | 0.021 µM |  |  |  | 
15 | COc1cc([C@@H]2c3cc4c(cc3[C@H](O)[C@H]3COC(=O)[C@@H]23)OCO4)cc(OC)c1OC [AXL-1717] | 0.06 µM | 0.06 µM | 0.06 µM |  |  |  |  | 
16 | C=CC(=O)O[C@H]1c2cc3c(cc2[C@@H](c2cc(OC)c(OC)c(OC)c2)[C@H]2C(=O)OC[C@@H]21)OCO3 | 0.213 µM | 0.213 µM | 0.213 µM | 0.213 µM |  |  |  | 
17 | C=CC(=O)O[C@H]1c2cc3c(cc2[C@@H](c2cc(OC)c(OC)c(OC)c2)[C@@H]2C(=O)OC[C@@H]21)OCO3 | 0.053 µM | 0.055 µM | 0.055 µM | 0.053 µM |  |  |  | 
18 | COc1cc([C@@H]2c3cc4c(cc3[C@@H](OC(=O)CC3CC5CCC3C5)[C@H]3COC(=O)[C@H]23)OCO4)cc(OC)c1OC (some centres undefined) | 0.454 µM | 0.454 µM | 0.454 µM | 0.454 µM |  |  |  | 
19 | COc1cc([C@@H]2c3cc4c(cc3[C@@H](O[C@@H]3O[C@@H]5CO[C@@H](C)O[C@H]5[C@H](O)[C@H]3O)[C@H]3COC(=O)[C@H]23)OCO4)cc(OC)c1O [ETOPOSIDE] |  | 1.7 µM | 0.17 µM | 0.85 µM |  |  |  | 
20 | COc1cc([C@@H]2c3cc4c(cc3[C@@H](OC(=O)C3CC5C=CC3C5)[C@H]3COC(=O)[C@H]23)OCO4)cc(OC)c1OC (some centres undefined) | 1.12 µM | 1.12 µM | 1.12 µM | 1.12 µM |  |  |  | 
21 | C=CC(=O)O[C@@H]1c2cc3c(cc2[C@@H](c2cc(OC)c(OC)c(OC)c2)[C@H]2C(=O)OC[C@@H]21)OCO3 | 0.213 µM | 0.213 µM | 0.213 µM | 0.213 µM |  |  |  | 
